{"source": "ChEMBL document CHEMBL3352599", "about": "“Radiosynthesis and biological evaluation of a novel enoyl-ACP reductase inhibitor for Staphylococcus aureus” (Eur J Med Chem, 2014)", "key": {"Liver [1]": {"tested_on": "Liver", "experiment": "Drug uptake in liver of healthy Swiss Webster mouse at 3.7 MBq, iv after 60 mins", "type": "ADME, organism-based", "details": "in vivo, 1 h", "in_short": "(§1)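 Uninfected control mice. [11C]-label given into the lateral tail vein in ethanol/saline (1/3) under isoflurane, then mice recovered and moved freely. Killed by cervical dislocation; blood taken by cardiac puncture, spleen, lung, liver and kidney excised, weighed and well-counted. Reported as %ID/g, mean ± SD, n=3.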"}, "Blood [2]": {"tested_on": "Blood", "experiment": "Drug uptake in blood of Swiss Webster thigh infected mouse model infected with methicillin-resistant Staphylococcus aureus BAA1762 at 3.7 MBq, iv after 30 mins", "type": "ADME, organism-based", "details": "in vivo, 0.5 h", "in_short": "(§2)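 Neutropenic mice (ip cyclophosphamide) given 5×10^5 MRSA cells into the left thigh muscle. [11C]-label given into the lateral tail vein in ethanol/saline (1/3) under isoflurane, then mice recovered and moved freely. Killed by cervical dislocation; muscle from both thighs and blood collected, weighed and well-counted. Reported as %ID/g, mean ± SD, n=3.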"}, "[3]": {"experiment": "Drug uptake in infected thigh of Swiss Webster thigh infected mouse model infected with methicillin-resistant Staphylococcus aureus BAA1762 at 3.7 MBq, iv after 60 mins", "type": "ADME, organism-based, Thigh muscle", "details": "in vivo, 1 h", "in_short": "as §2"}, "Kidney [4]": {"tested_on": "Kidney", "experiment": "Drug uptake in kidney of Swiss Webster systemic infected mouse model infected with methicillin-resistant Staphylococcus aureus BAA1762 at 3.7 MBq, iv after 20 mins", "type": "ADME, organism-based", "details": "in vivo", "in_short": "as §1, with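 “Neutropenic mice (ip cyclophosphamide) infected ip with 2×10^7 MRSA cells.” for “Uninfected control mice.”, “organs” for “spleen, lung, liver and kidney”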"}, "Liver [5]": {"tested_on": "Liver", "experiment": "Drug uptake in liver of healthy Swiss Webster mouse at 3.7 MBq, iv after 40 mins", "type": "ADME, organism-based", "details": "in vivo", "in_short": "as §1"}, "Spleen [6]": {"tested_on": "Spleen", "experiment": "Drug uptake in spleen of healthy Swiss Webster mouse at 3.7 MBq, iv after 20 mins", "type": "ADME, organism-based", "details": "in vivo", "in_short": "as §1"}, "Liver [7]": {"tested_on": "Liver", "experiment": "Drug uptake in liver of Swiss Webster systemic infected mouse model infected with methicillin-resistant Staphylococcus aureus BAA1762 at 3.7 MBq, iv after 60 mins", "type": "ADME, organism-based", "details": "in vivo, 1 h", "in_short": "as §1, with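 “Neutropenic mice (ip cyclophosphamide) infected ip with 2×10^7 MRSA cells.” for “Uninfected control mice.”, “organs” for “spleen, lung, liver and kidney”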"}, "Spleen [8]": {"tested_on": "Spleen", "experiment": "Drug uptake in spleen of Swiss Webster systemic infected mouse model infected with methicillin-resistant Staphylococcus aureus BAA1762 at 3.7 MBq, iv after 40 mins", "type": "ADME, organism-based", "details": "in vivo", "in_short": "as §1, with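 “Neutropenic mice (ip cyclophosphamide) infected ip with 2×10^7 MRSA cells.” for “Uninfected control mice.”, “organs” for “spleen, lung, liver and kidney”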"}, "[9]": {"experiment": "Drug uptake in healthy thigh of Swiss Webster thigh infected mouse model infected with methicillin-resistant Staphylococcus aureus BAA1762 at 3.7 MBq, iv after 15 mins", "type": "ADME, organism-based, Thigh muscle", "details": "in vivo, 0.25 h", "in_short": "as §2"}, "Kidney [10]": {"tested_on": "Kidney", "experiment": "Drug uptake in kidney of healthy Swiss Webster mouse at 3.7 MBq, iv after 60 mins", "type": "ADME, organism-based", "details": "in vivo, 1 h", "in_short": "as §1"}, "Blood [11]": {"tested_on": "Blood", "experiment": "Drug uptake in blood of Swiss Webster thigh infected mouse model infected with methicillin-resistant Staphylococcus aureus BAA1762 at 3.7 MBq, iv after 60 mins", "type": "ADME, organism-based", "details": "in vivo, 1 h", "in_short": "as §2"}, "Blood [12]": {"tested_on": "Blood", "experiment": "Drug uptake in blood of healthy Swiss Webster mouse at 3.7 MBq, iv after 60 mins", "type": "ADME, organism-based", "details": "in vivo, 1 h", "in_short": "as §1"}, "Spleen [13]": {"tested_on": "Spleen", "experiment": "Drug uptake in spleen of Swiss Webster systemic infected mouse model infected with methicillin-resistant Staphylococcus aureus BAA1762 at 3.7 MBq, iv after 60 mins", "type": "ADME, organism-based", "details": "in vivo, 1 h", "in_short": "as §1, with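 “Neutropenic mice (ip cyclophosphamide) infected ip with 2×10^7 MRSA cells.” for “Uninfected control mice.”, “organs” for “spleen, lung, liver and kidney”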"}, "Blood [14]": {"tested_on": "Blood", "experiment": "Drug uptake in blood of Swiss Webster thigh infected mouse model infected with methicillin-resistant Staphylococcus aureus BAA1762 at 3.7 MBq, iv after 45 mins", "type": "ADME, organism-based", "details": "in vivo, 0.75 h", "in_short": "as §2"}, "Kidney [15]": {"tested_on": "Kidney", "experiment": "Drug uptake in kidney of Swiss Webster systemic infected mouse model infected with methicillin-resistant Staphylococcus aureus BAA1762 at 3.7 MBq, iv after 60 mins", "type": "ADME, organism-based", "details": "in vivo, 1 h", "in_short": "as §1, with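 “Neutropenic mice (ip cyclophosphamide) infected ip with 2×10^7 MRSA cells.” for “Uninfected control mice.”, “organs” for “spleen, lung, liver and kidney”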"}, "Blood [16]": {"tested_on": "Blood", "experiment": "Drug uptake in blood of healthy Swiss Webster mouse at 3.7 MBq, iv after 40 mins", "type": "ADME, organism-based", "details": "in vivo", "in_short": "as §1"}, "[17]": {"experiment": "Drug uptake in infected thigh of Swiss Webster thigh infected mouse model infected with methicillin-resistant Staphylococcus aureus BAA1762 at 3.7 MBq, iv after 30 mins", "type": "ADME, organism-based, Thigh muscle", "details": "in vivo, 0.5 h", "in_short": "as §2"}, "Blood [18]": {"tested_on": "Blood", "experiment": "Drug uptake in blood of Swiss Webster thigh infected mouse model infected with methicillin-resistant Staphylococcus aureus BAA1762 at 3.7 MBq, iv after 15 mins", "type": "ADME, organism-based", "details": "in vivo, 0.25 h", "in_short": "as §2"}, "[19]": {"experiment": "Drug uptake in infected thigh of Swiss Webster thigh infected mouse model infected with methicillin-resistant Staphylococcus aureus BAA1762 at 3.7 MBq, iv after 45 mins", "type": "ADME, organism-based, Thigh muscle", "details": "in vivo, 0.75 h", "in_short": "as §2"}, "Liver [20]": {"tested_on": "Liver", "experiment": "Drug uptake in liver of Swiss Webster systemic infected mouse model infected with methicillin-resistant Staphylococcus aureus BAA1762 at 3.7 MBq, iv after 20 mins", "type": "ADME, organism-based", "details": "in vivo", "in_short": "as §1, with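 “Neutropenic mice (ip cyclophosphamide) infected ip with 2×10^7 MRSA cells.” for “Uninfected control mice.”, “organs” for “spleen, lung, liver and kidney”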"}, "Kidney [21]": {"tested_on": "Kidney", "experiment": "Drug uptake in kidney of Swiss Webster systemic infected mouse model infected with methicillin-resistant Staphylococcus aureus BAA1762 at 3.7 MBq, iv after 40 mins", "type": "ADME, organism-based", "details": "in vivo", "in_short": "as §1, with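 “Neutropenic mice (ip cyclophosphamide) infected ip with 2×10^7 MRSA cells.” for “Uninfected control mice.”, “organs” for “spleen, lung, liver and kidney”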"}}}
{"smiles": "CCCCCCc1ccc(Oc2ccccc2[11C]#N)c(O)c1", "values": [{"measurement": "Drug uptake", "setting": "Liver [1]", "result": 6.91, "unit": "%ID/cc"}, {"measurement": "Drug uptake", "setting": "Blood [2]", "result": 0.42, "unit": "%ID/cc"}, {"measurement": "Drug uptake", "setting": "[3]", "result": 0.34, "unit": "%ID/cc"}, {"measurement": "Drug uptake", "setting": "Kidney [4]", "result": 2.41, "unit": "%ID/cc"}, {"measurement": "Drug uptake", "setting": "Liver [5]", "result": 9.69, "unit": "%ID/cc"}, {"measurement": "Drug uptake", "setting": "Spleen [6]", "result": 0.67, "unit": "%ID/cc"}, {"measurement": "Drug uptake", "setting": "Liver [7]", "result": 7.31, "unit": "%ID/cc"}, {"measurement": "Drug uptake", "setting": "Spleen [8]", "result": 0.3, "unit": "%ID/cc"}, {"measurement": "Drug uptake", "setting": "[9]", "result": 0.98, "unit": "%ID/cc"}, {"measurement": "Drug uptake", "setting": "Kidney [10]", "result": 0.93, "unit": "%ID/cc"}, {"measurement": "Drug uptake", "setting": "Blood [11]", "result": 0.26, "unit": "%ID/cc"}, {"measurement": "Drug uptake", "setting": "Blood [12]", "result": 0.34, "unit": "%ID/cc"}, {"measurement": "Drug uptake", "setting": "Spleen [13]", "result": 0.31, "unit": "%ID/cc"}, {"measurement": "Drug uptake", "setting": "Blood [14]", "result": 0.28, "unit": "%ID/cc"}, {"measurement": "Drug uptake", "setting": "Kidney [15]", "result": 1.13, "unit": "%ID/cc"}, {"measurement": "Drug uptake", "setting": "Blood [16]", "result": 0.41, "unit": "%ID/cc"}, {"measurement": "Drug uptake", "setting": "[17]", "result": 0.54, "unit": "%ID/cc"}, {"measurement": "Drug uptake", "setting": "Blood [18]", "result": 0.72, "unit": "%ID/cc"}, {"measurement": "Drug uptake", "setting": "[19]", "result": 0.38, "unit": "%ID/cc"}, {"measurement": "Drug uptake", "setting": "Liver [20]", "result": 11.18, "unit": "%ID/cc"}, {"measurement": "Drug uptake", "setting": "Kidney [21]", "result": 1.15, "unit": "%ID/cc"}]}
